Results on one compound are retold here after ChEMBL document CHEMBL4725436, “Gibberellin JRA-003: A Selective Inhibitor of Nuclear Translocation of IKKα” (ACS Med Chem Lett, 2020).

Series [1] can be described thus: Inhibition of IKKalpha/IKKbeta in human HEK293T cells transfected with firefly luciferase gene assessed as inhibition of TNF-alpha-stimulated NF-kappaB signalling preincubated for 1 hr followed by TNF alpha stimulation measured after 3 hrs by luciferase reporter gene assay. The settings on record: HEK-293T. It counts as cell-based. The method in brief: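 Commercial NF-κB-driven luciferase reporter assay in HEK 293T cells stimulated with TNFα. EC50 was derived from the luminescence readout.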
For orientation: Reporter assays use an easily measured gene product as a stand-in for the process of interest.

The test system of series [2] is HEK-293T. Briefly: Cytotoxicity against human HEK293T cells assessed as reduction in cell viability measured after 24 hrs by CellTiter-Glo luminescent assay. It counts as cell-based. A digest of the protocol: (§1)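 High-throughput viability screen of test agents across a panel of 22 cancerous and noncancerous human cell lines. Viability was read by CellTiter-Glo luminescence.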

In another series the test system is PSN1. Briefly: Cytotoxicity against human PSN1 cells assessed as reduction in cell viability measured after 24 hrs by CellTiter-Glo luminescent assay. It counts as functional, cell-based. To be noted: PSN1, 24 h. A digest of the protocol: as §1
In general terms: In ATP-based viability assays light output follows the ATP content of the culture.

The next series has as its system SUD4. Briefly: Cytotoxicity against human SU-DHL-4 cells assessed as reduction in cell viability measured after 24 hrs by CellTiter-Glo luminescent assay. Format: functional, cell-based. To be noted: SU-DHL-4, 24 h. A digest of the protocol:
as §1

In series [3] the target is T1, Inhibitor of nuclear factor kappa-B kinase subunit beta (Homo sapiens) (UniProt O14920).
T1 sequence (whole entry): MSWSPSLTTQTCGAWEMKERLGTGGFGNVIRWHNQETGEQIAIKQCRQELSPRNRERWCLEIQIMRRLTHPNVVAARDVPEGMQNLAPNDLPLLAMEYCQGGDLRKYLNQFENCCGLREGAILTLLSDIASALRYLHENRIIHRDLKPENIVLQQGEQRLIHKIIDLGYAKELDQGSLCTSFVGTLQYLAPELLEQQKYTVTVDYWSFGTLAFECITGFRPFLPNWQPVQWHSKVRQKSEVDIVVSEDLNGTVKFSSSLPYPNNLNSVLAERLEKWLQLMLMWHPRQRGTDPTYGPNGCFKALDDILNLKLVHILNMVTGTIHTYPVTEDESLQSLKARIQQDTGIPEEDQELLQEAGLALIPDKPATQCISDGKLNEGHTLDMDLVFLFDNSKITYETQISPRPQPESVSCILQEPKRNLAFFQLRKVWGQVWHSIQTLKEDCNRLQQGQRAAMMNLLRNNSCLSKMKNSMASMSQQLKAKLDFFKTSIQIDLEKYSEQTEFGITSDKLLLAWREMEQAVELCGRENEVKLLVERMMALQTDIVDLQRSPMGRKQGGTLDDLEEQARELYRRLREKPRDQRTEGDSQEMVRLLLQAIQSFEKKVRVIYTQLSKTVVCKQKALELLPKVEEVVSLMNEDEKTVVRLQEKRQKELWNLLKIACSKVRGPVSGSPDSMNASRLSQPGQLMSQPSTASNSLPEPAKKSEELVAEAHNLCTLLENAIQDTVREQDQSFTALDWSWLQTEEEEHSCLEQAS
Briefly: Inhibition of IKKbeta in human HeLa cells assessed as reduction in IL-1 beta-stimulated IKK beta nuclear translocation at 10 uM pretreated with compound for 4 hrs followed by stimulation with IL-1 beta for 1 hr by immunohistochemical staining/confocal microscopy. It counts as cell-based. The method in brief:
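HeLa cells were pretreated with DMSO or test agent for 4 h, then stimulated with IL-1β (or vehicle) for 1 h. NF-κB pathway members were immunostained with AF488-tagged antibodies, nuclei were counterstained with DAPI, and compartmental localization was imaged by confocal microscopy.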

In series [4] the test system is HEK-293T. Briefly: Inhibition of IKKalpha/IKKbeta in human HEK293T cells transfected with firefly luciferase gene assessed as inhibition of NF-kappaB signalling at 10 uM by luciferase reporter gene assay. It counts as cell-based.
The target in series [5] is T2, Inhibitor of nuclear factor kappa-B kinase subunit alpha (Homo sapiens) (UniProt O15111).
T2 sequence (whole entry): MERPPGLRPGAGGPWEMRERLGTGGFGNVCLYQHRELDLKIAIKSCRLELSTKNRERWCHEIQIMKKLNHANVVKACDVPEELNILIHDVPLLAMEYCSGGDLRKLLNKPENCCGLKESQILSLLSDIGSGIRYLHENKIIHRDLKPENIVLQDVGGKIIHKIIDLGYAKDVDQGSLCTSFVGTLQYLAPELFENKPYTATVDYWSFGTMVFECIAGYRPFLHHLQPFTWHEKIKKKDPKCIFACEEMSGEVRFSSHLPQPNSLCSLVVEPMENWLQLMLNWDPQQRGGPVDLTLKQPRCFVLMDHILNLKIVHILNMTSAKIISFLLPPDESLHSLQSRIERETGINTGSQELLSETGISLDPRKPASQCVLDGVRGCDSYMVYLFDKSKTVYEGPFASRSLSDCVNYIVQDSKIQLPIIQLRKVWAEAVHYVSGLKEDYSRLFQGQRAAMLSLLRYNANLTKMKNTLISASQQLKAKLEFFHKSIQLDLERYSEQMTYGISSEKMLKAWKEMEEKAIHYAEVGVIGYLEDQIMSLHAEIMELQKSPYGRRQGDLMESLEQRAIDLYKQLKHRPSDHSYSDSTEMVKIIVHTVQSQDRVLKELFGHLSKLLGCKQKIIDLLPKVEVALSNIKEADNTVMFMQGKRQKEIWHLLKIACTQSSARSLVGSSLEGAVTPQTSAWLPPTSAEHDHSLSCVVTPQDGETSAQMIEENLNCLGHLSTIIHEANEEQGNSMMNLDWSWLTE
Briefly: Inhibition of JRA-031 binding to IKKalpha in TNF-alpha-stimulated human HEK293T cells at 1 uM pretreated with compound for 1 hr followed by labeling with JRA-031 for 1 hr followed by stimulation with TNF-alpha for 1 hr by pull down based mass spectrometry. The settings on record: HEK-293T. Format: cell-based.

Series [6] addresses T2, Inhibitor of nuclear factor kappa-B kinase subunit alpha (Homo sapiens). Briefly: Inhibition of IKK alpha nuclear translocation in human HEK-293T cells assessed as reduction in IKK alpha level in nucleus at 15 uM pretreated with compound for 1 hr followed by stimulation with IL-1 beta for 3 hrs by western blot analysis. It counts as subcellular. The method in brief:
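HEK 293T cells were pretreated with vehicle or test agent, then stimulated with IL-1β (or vehicle). Cells were lysed and nuclei separated, and the cytosolic and nuclear fractions were each probed for IKKα and IKKβ by Western blotting.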

The nature of series [7]: Selectivity index, ratio of IC50 for human Hs578Bst cells to EC50 for human CA46 cells measured after 24 hrs by CellTiter-Glo luminescent assay. It counts as toxicity. To be noted: Hs578Bst cells (IC50) versus CA46 cells (EC50). The method in brief:
as §1

Series [8] in a line: Selectivity index, ratio of IC50 for human Hs888Lu cells to EC50 for human RC-K8 cells measured after 24 hrs by CellTiter-Glo luminescent assay. Format: toxicity. To be noted: Hs888Lu cells (IC50) versus RC-K8 cells (EC50). A digest of the protocol:
as §1

A short description of series [9]: Selectivity index, ratio of IC50 for human Hs888Lu cells to EC50 for human SU-DHL-4 cells measured after 24 hrs by CellTiter-Glo luminescent assay. It counts as toxicity. To be noted: Hs888Lu cells (IC50) versus SU-DHL-4 cells (EC50). The method in brief: as §1
A short description of series [10]: Selectivity index, ratio of IC50 for human Hs888Lu cells to EC50 for human CA46 cells measured after 24 hrs by CellTiter-Glo luminescent assay. It counts as toxicity. To be noted: Hs888Lu cells (IC50) versus CA46 cells (EC50). The method in brief:
as §1

Series [11] can be described thus: Selectivity index, ratio of IC50 for human HS895SK cells to EC50 for human RC-K8 cells measured after 24 hrs by CellTiter-Glo luminescent assay. The method in brief:
as §1

Active and inactive are the calls of the source. No cut-off for these calls is given here.

Usually EC50 stands for the midpoint of the concentration-response curve. As usually defined, the IC50 is the concentration needed to halve the response being measured. In general, inhibition refers to the drop in the measured response relative to a control, in per cent. With `C=C1C[C@]23C[C@@]1(O)CC[C@H]2[C@@]12C=CC(=O)[C@@](C)(C(=O)O1)[C@H]2[C@@H]3C(=O)OC`, the EC50 is 2600 nM in [1] and below 40 nM with SUD4. In addition, the IC50 in the series on HEK-293T [2] and with PSN1 was above 10000 nM in each case. The inhibition result in [3], in series [5] and in series [6] was “Active” in each case. For the same compound, the inhibition in the series with HEK-293T [4] was 100%. The selectivity ratio at 24 h in series [7], in [8], in [9] and in [10] was 500 in each case. The “Ratio IC50/EC50” value in series [11] is 500.
